The test system of assay [1] is Ribosome. As to the kind of experiment: Inhibition of bacterial translation by blocking the function of the ribosomal GTPase center at 150 uM concentration. The format is subcellular. The note with it: Escherichia coli. In short, it runs like this:
(§1)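 Translation inhibition was tested at a single compound concentration, since limited solubility ruled out dose-response data at higher concentrations. Percent inhibition is the mean of three replicate experiments per compound (±10%).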

For assay [2], the system named is Ribosome. As to the kind of experiment: Inhibition of bacterial translation by blocking the function of the ribosomal GTPase center at 400 uM concentration. Format: subcellular. The note with it: Escherichia coli. In short, it runs like this: as §1
For assay [3], the system named is Ribosome. As to the kind of experiment: Inhibition of bacterial translation by blocking the function of the ribosomal GTPase center at 0.17 uM concentration. Format: subcellular. The conditions noted are these: Escherichia coli. In short, it runs like this:
as §1

Assay [4] deals with Ribosome. As to the kind of experiment: Inhibition of bacterial translation by blocking the function of the ribosomal GTPase center. The format is subcellular, Escherichia coli.
The subject of assay [5] is Ribosome. As to the kind of experiment: Inhibition of bacterial translation by blocking the function of the ribosomal GTPase center at 15 uM concentration. The format is subcellular. The conditions noted are these: Escherichia coli. In short, it runs like this:
as §1

By inhibition is commonly meant the drop in the measured response relative to a control, in per cent. High values mean a strong effect, low ones a weak effect. Usually IC50 stands for the concentration that gives 50% inhibition. A higher IC50 goes with a need for much substance.

In assay [1], `C=C(NC(=O)c1cnccn1)C(=O)N[C@@H](Cc1cn(C(=O)OC(C)(C)C)c2ccccc12)C(=O)OC` registered an inhibition of 10%.

In the case of `C=C(NC(=O)c1csc(-c2ccncc2)n1)C(=O)N[C@@H](COC(C)(C)C)C(=O)OC`, the inhibition in assay [1] stood at 5%.

Turning to `C=C(NC(=O)c1cnccn1)C(=O)N[C@@H](COC(C)(C)C)C(=O)OC`, the inhibition in assay [2] worked out at 15%.

In assay [2], `C=C(NC(=O)c1ccccn1)C(=O)N1CCC[C@H]1C(=O)OC` showed an inhibition of 4%.

As to `C=C(NC(=O)C(=C)NC(=O)c1csc(C2=N[C@@H]3c4csc(n4)[C@H]4NC(=O)c5csc(n5)[C@H]([C@](C)(O)[C@@H](C)O)NC(=O)[C@H]5CSC(=N5)/C(=C/C)NC(=O)[C@H]([C@@H](C)O)NC(=O)c5csc(n5)[C@]3(CC2)NC(=O)[C@H](C)NC(=O)C(=C)NC(=O)[C@H](C)NC(=O)[C@H]([C@@H](C)CC)N[C@@H]2C=Cc3c([C@H](C)O)cc(nc3[C@H]2O)C(=O)O[C@@H]4C)n1)C(N)=O`, the inhibition in assay [3] stood at 50%.

For `C=C(NC(=O)c1csc(-c2cccnc2)n1)C(=O)N[C@@H](COC(C)(C)C)C(=O)OC`, in assay [2], the inhibition was 30%.

On to `C=C(NC(=O)c1cnccn1)C(=O)NC(=C)C(=O)OC`, for which the inhibition in assay [2] worked out at 30%.

The compound `C=C(NC(=O)c1ccccn1)C(=O)N[C@@H](COC(C)(C)C)C(=O)OC` had an inhibition in assay [2] of 40%.

For the compound `C=C(NC(=O)c1csc(-c2cccnc2)n1)C(=O)N[C@@H](Cc1cn(C(=O)OC(C)(C)C)c2ccccc12)C(=O)OC`, the IC50 in assay [4] was 40 µM.

Turning to `C=C(NC(=O)c1cnccn1)C(=O)N1CCC[C@H]1C(=O)OC`, the inhibition in assay [2] was 25%.

Turning to `C=C(NC(=O)c1csc(-c2cccnc2)n1)C(=O)N[C@@H](Cc1c[nH]c2ccccc12)C(=O)OC`, in assay [5], the inhibition came out at 20%.

`C=C(NC(=O)c1ccccn1)C(=O)N[C@@H](Cc1cn(C(=O)OC(C)(C)C)c2ccccc12)C(=O)OC`: the inhibition in assay [1] was determined as 20%.

Consider `C=C(NC(=O)c1csc(-c2cccnc2)n1)C(=O)N1CCC[C@H]1C(=O)OC`, for which the inhibition in assay [2] came to 20%.

Source of the values: ChEMBL document CHEMBL1139553, “Synthesis of dehydroalanine fragments as thiostrepton side chain mimetics” (Bioorg Med Chem Lett, 2005).
